Data from ChEMBL document CHEMBL1145462, “In vivo pharmacodynamic activity of the glycopeptide dalbavancin” (Antimicrob Agents Chemother, 2007).
≈ marks a conversion by molar mass, not a printed value.

Tests used:
Staphylococcus aureus [1] = assay: AUC/MIC ratio of Staphylococcus aureus 33591 infected neutropenic mouse thigh infection model at 33.5 mg/kg, ip administered every 24 hrs by 2-log killing experiment; format: functional; conditions: route intraperitoneal
Streptococcus pneumoniae [2] = assay: AUC/MIC ratio of Streptococcus pneumoniae ATCC 10813 infected neutropenic mouse thigh infection model at 0.71 mg/kg, ip administered every 72 hrs by static effect experiment; format: functional; conditions: route intraperitoneal
Staphylococcus aureus [3] = assay: AUC/MBC ratio of Staphylococcus aureus Smith infected neutropenic mouse thigh infection model at 73.5 mg/kg, ip administered every 24 hrs by 2-log killing experiment; format: functional; conditions: route intraperitoneal
Streptococcus pneumoniae [4] = assay: Bactericidal activity against penicillin-susceptible Streptococcus pneumoniae ATCC 10813 infected neutropenic Swiss ICR mouse thigh infection model assessed as drug level causing 1-log reduction of bacterial count at 1.34 mg/kg, ip dosed every 24 hrs; format: functional; conditions: route intraperitoneal
Streptococcus pneumoniae [5] = assay: Bactericidal activity against penicillin-susceptible Streptococcus pneumoniae ATCC 10813 infected neutropenic Swiss ICR mouse thigh infection model assessed as drug level causing 2-log reduction of bacterial count at 2.3 mg/kg, ip dosed every 12 hrs; format: functional; conditions: route intraperitoneal
Procedure, shortened: (§1)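 Neutropenic mice (cyclophosphamide ip 150 mg/kg day −4, 100 mg/kg day −1, then every 48 h) received 0.1 ml log-phase inoculum per thigh under halothane. Intraperitoneal dalbavancin started 2 h later and was given for 6 days at q12h, q24h, q36h or q72h, two mice per regimen. Thigh CFU were counted at 144 h. Endpoint doses relative to start-of-therapy counts came from Hill-model nonlinear regression and are expressed per 24 h.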

Staphylococcus aureus [6] = assay: AUC/MIC ratio of Staphylococcus aureus Smith infected neutropenic mouse thigh infection model at 148 mg/kg, ip administered every 72 hrs by 2-log killing experiment; format: functional; conditions: route intraperitoneal
Staphylococcus aureus [7] = assay: AUC/MIC ratio of methicillin-resistant Staphylococcus aureus infected neutropenic mouse thigh infection model at 43 mg/kg, ip administered every 72 hrs by static effect experiment; format: functional; conditions: route intraperitoneal
Staphylococcus aureus [8] = assay: AUC/MIC ratio of Staphylococcus aureus ATCC 25923 infected neutropenic mouse thigh infection model at 51.2 mg/kg, ip administered every 24 hrs by 1-log killing experiment; format: functional; conditions: route intraperitoneal
[9] = Cmax in bacterial pathogen-infected neutropenic Swiss ICR mouse thigh infection model at 5 mg/kg, ip; format: ADME, organism-based; design: dose 5 mg/kg, route intraperitoneal; conditions: in vivo
Procedure, shortened: (§2)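 Thigh-infected neutropenic mice received single intraperitoneal doses (2.5, 5, 10, 20, 40, 80 mg/kg; 0.2 ml/dose). Blood was drawn by retroorbital aspiration from groups of three mice at 0.5, 1, 2, 4, 6, 24, 48, 72 and 96 h. Plasma levels were measured by microbiologic assay with Bacillus subtilis (detection limit 0.10 mg/liter). Noncompartmental analysis was used: half-life by linear least-squares regression, AUC by trapezoidal rule.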

Staphylococcus aureus [10] = assay: AUC/MBC ratio of Staphylococcus aureus Smith infected neutropenic mouse thigh infection model at 50.7 mg/kg, ip administered every 24 hrs by 1-log killing experiment; format: functional; conditions: route intraperitoneal
Staphylococcus aureus [11] = assay: Antibacterial activity against Staphylococcus aureus ATCC 25923 in presence of 95% mouse serum; format: functional
Procedure, shortened: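 MIC determined in broth, heat-treated (100°C, 30 min) 95% mouse serum, and 95% mouse serum ultrafiltrate, using arithmetic dilutions of 0.02 mg/liter per tube. Protein binding estimated as (MIC in 95% serum − MIC in ultrafiltrate)/MIC in 95% serum.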

Staphylococcus aureus [12] = assay: AUC/MBC ratio of Staphylococcus aureus 31005 infected neutropenic mouse thigh infection model at 67.7 mg/kg, ip administered every 72 hrs by static effect experiment; format: functional; conditions: route intraperitoneal
Staphylococcus aureus [13] = assay: AUC/MBC ratio of Staphylococcus aureus 33591 infected neutropenic mouse thigh infection model at 33.5 mg/kg, ip administered every 24 hrs by 2-log killing experiment; format: functional; conditions: route intraperitoneal
Streptococcus pneumoniae [14] = assay: Bactericidal activity against penicillin-susceptible Streptococcus pneumoniae ATCC 10813 infected neutropenic Swiss ICR mouse thigh infection model assessed as drug level causing 2-log reduction of bacterial count at 0.71 mg/kg, ip dosed every 72 hrs; format: functional; conditions: route intraperitoneal; procedure, shortened: as §1
Staphylococcus aureus [15] = assay: AUC/MBC ratio of methicillin-resistant Staphylococcus aureus infected neutropenic mouse thigh infection model at 43 mg/kg, ip administered every 72 hrs by static effect experiment; format: functional; conditions: route intraperitoneal
Staphylococcus aureus [16] = assay: AUC/MIC ratio of methicillin-resistant Staphylococcus aureus infected neutropenic mouse thigh infection model at 45.3 mg/kg, ip administered every 24 hrs by 1-log killing experiment; format: functional; conditions: route intraperitoneal
[17] = Half life in bacterial pathogen-infected neutropenic Swiss ICR mouse thigh infection model at 5 mg/kg, ip; format: ADME, organism-based; design: dose 5 mg/kg, route intraperitoneal; conditions: in vivo; procedure, shortened: as §2
Staphylococcus aureus [18] = assay: Bactericidal activity against […] Staphylococcus aureus ATCC 29213 infected neutropenic Swiss ICR mouse thigh infection model assessed as drug level causing 1-log reduction of bacterial count at 10 mg/kg, ip dosed every 72 hrs; format: functional; conditions: route intraperitoneal
Procedure, shortened: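 Neutropenic thigh-infected mice were treated ip starting 2 h post-infection for 144 h, with doses given q24h or q72h. Thigh CFU were fitted to a sigmoid Hill Emax model by nonlinear least squares. The dose giving a 1-log10 reduction versus start-of-therapy counts was derived from the fit, together with the free-drug 24-h AUC/MIC.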

Staphylococcus aureus [19] = assay: AUC/MIC ratio of Staphylococcus aureus ATCC 25923 infected neutropenic mouse thigh infection model at 60 mg/kg, ip administered every 24 hrs by 2-log killing experiment; format: functional; conditions: route intraperitoneal
Staphylococcus aureus [20] = assay: Antibacterial activity against Staphylococcus aureus 33591 by microdilution method; format: functional
Procedure, shortened: (§3)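 MICs in duplicate on at least two occasions by standard CLSI broth microdilution; S. aureus grown and quantified in Mueller-Hinton broth/agar.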

Staphylococcus aureus [21] = assay: AUC/MBC ratio of Staphylococcus aureus 31005 infected neutropenic mouse thigh infection model at 94.6 mg/kg, ip administered every 72 hrs by 1-log killing experiment; format: functional; conditions: route intraperitoneal
Staphylococcus aureus [22] = assay: AUC/MIC ratio of Staphylococcus aureus ATCC 25923 infected neutropenic mouse thigh infection model at 42.7 mg/kg, ip administered every 24 hrs by static effect experiment; format: functional; conditions: route intraperitoneal
Staphylococcus aureus [23] = assay: AUC/MIC ratio of Staphylococcus aureus Smith infected neutropenic mouse thigh infection model at 33.5 mg/kg, ip administered every 24 hrs by static effect experiment; format: functional; conditions: route intraperitoneal
Streptococcus pneumoniae [24] = assay: AUC/MIC ratio of Streptococcus pneumoniae 1293 infected neutropenic mouse thigh infection model at 0.55 mg/kg, ip administered every 24 hrs by 1-log killing experiment; format: functional; conditions: route intraperitoneal
Streptococcus pneumoniae [25] = assay: Bactericidal activity against penicillin-susceptible Streptococcus pneumoniae ATCC 10813 infected neutropenic Swiss ICR mouse thigh infection model assessed as drug level causing 1-log reduction of bacterial count at 2.3 mg/kg, ip dosed every 12 hrs; format: functional; conditions: route intraperitoneal; procedure, shortened: as §1
Streptococcus pneumoniae [26] = assay: AUC/MIC ratio of Streptococcus pneumoniae ATCC 10813 infected neutropenic mouse thigh infection model at 1.34 mg/kg, ip administered every 24 hrs by static effect experiment; format: functional; conditions: route intraperitoneal
Staphylococcus aureus [27] = assay: Antibacterial activity against methicillin-resistant Staphylococcus aureus by microdilution method; format: functional; procedure, shortened: as §3
Streptococcus pneumoniae [28] = assay: AUC/MIC ratio of Streptococcus pneumoniae ATCC 10813 infected neutropenic mouse thigh infection model at 1.75 mg/kg, ip administered every 24 hrs by 2-log killing experiment; format: functional; conditions: route intraperitoneal
Streptococcus pneumoniae [29] = assay: AUC/MIC ratio of Streptococcus pneumoniae 1293 infected neutropenic mouse thigh infection model at 0.65 mg/kg, ip administered every 24 hrs by 2-log killing experiment; format: functional; conditions: route intraperitoneal

CN[C@H]1C(=O)N[C@@H]2Cc3ccc(cc3)Oc3cc4cc(c3O[C@@H]3O[C@H](C(=O)O)[C@@H](O)[C@H](O)[C@H]3NC(=O)CCCCCCCCC(C)C)Oc3ccc(cc3Cl)[C@@H](O)[C@@H]3NC(=O)[C@H](NC(=O)[C@@H]4NC(=O)[C@@H](NC2=O)c2cc(cc(O)c2Cl)Oc2cc1ccc2O)c1ccc(O)c(c1)-c1c(O[C@H]2O[C@H](CO)[C@@H](O)[C@H](O)[C@@H]2O)cc(O)cc1[C@@H](C(=O)NCCCN(C)C)NC3=O [DALBAVANCIN]
RatioAUC/MIC (Staphylococcus aureus [1]): 157 | RatioAUC/MIC (Streptococcus pneumoniae [2]): 1.4 | Ratio (Staphylococcus aureus [3]): 173 | Activity (Streptococcus pneumoniae [4]): 1.54 | Activity (Streptococcus pneumoniae [5]): 3.5 | RatioAUC/MIC (Staphylococcus aureus [6]): 254 | RatioAUC/MIC (Staphylococcus aureus [7]): 147 | RatioAUC/MIC (Staphylococcus aureus [8]): 250 | Cmax [9]: 29 µg/mL | Ratio (Staphylococcus aureus [10]): 119 | MIC (Staphylococcus aureus [11]): 32 mg/L | Ratio (Staphylococcus aureus [12]): 112 | Ratio (Staphylococcus aureus [13]): 74.3 | Activity (Streptococcus pneumoniae [14]): 0.82 | Ratio (Staphylococcus aureus [15]): 35.3 | RatioAUC/MIC (Staphylococcus aureus [16]): 452 | half-life [17]: 9.6 h | Activity (Staphylococcus aureus [18]): 31 | RatioAUC/MIC (Staphylococcus aureus [19]): 289 | MBC (Staphylococcus aureus [20]): 0.25 mg/L (≈ 0.138 µM) | MIC (Staphylococcus aureus [20]): 0.12 mg/L (≈ 0.0661 µM) | Ratio (Staphylococcus aureus [21]): 163 | RatioAUC/MIC (Staphylococcus aureus [22]): 216 | RatioAUC/MIC (Staphylococcus aureus [23]): 156 | RatioAUC/MIC (Streptococcus pneumoniae [24]): 21.7 | Activity (Streptococcus pneumoniae [25]): 2.8 | RatioAUC/MIC (Streptococcus pneumoniae [26]): 7.5 | MBC (Staphylococcus aureus [27]): 0.25 mg/L (≈ 0.138 µM) | MIC (Staphylococcus aureus [27]): 0.06 mg/L (≈ 0.033 µM) | RatioAUC/MIC (Streptococcus pneumoniae [28]): 9.9 | RatioAUC/MIC (Streptococcus pneumoniae [29]): 25.9
